# Compound activity from PubChem.
# OX1R antag-1 – blocks the human orexin 1 receptor; CHO/OX1R cells, Fluo-8 calcium fluorescence, orexin A; inhibition, % at 5 µM; 330,000 compounds, 0.43% hits; AID 434989;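 active = inhibition above its plate's threshold, mean inhibition of all tested compounds on the plate plus 3 SD, cut at about 37% in these data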
# TAAR1 antag – antagonists of human TAAR1 | CHO RD-HGA16 TAAR1, Fluo-8 calcium fluorescence, antagonist | inhibition, % at 3 µM | 360,000 compounds, 1.5% hits;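 active = inhibition above a per-plate cutoff, the mean inhibition of test compounds on that plate plus 3 SD, cut at about 49% in these data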
#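 Assay system: CHO-derived RD-HGA16 cells stably expressing human TAAR1 plus Gα16. Timing: 140 s kinetic read after compound, 140 s after agonist. Technique: kinetic Fluo-8 calcium fluorescence measurement. Measure: % inhibition of agonist calcium response.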
# GPR7 antagonist – antagonists of human GPR7 (neuropeptides B/W receptor 1). AID 1861. inhibition, % at 4.4 µM. P48145. GPR7-expressing cells, fluorescence antagonist assay. 290,000 compounds, 1.1% hits; in the data active = inhibition above about 16%, passing the limit was not always enough;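 also: cells stimulated with the agonist NPW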
# Target sequence (P48145 whole entry, looked up): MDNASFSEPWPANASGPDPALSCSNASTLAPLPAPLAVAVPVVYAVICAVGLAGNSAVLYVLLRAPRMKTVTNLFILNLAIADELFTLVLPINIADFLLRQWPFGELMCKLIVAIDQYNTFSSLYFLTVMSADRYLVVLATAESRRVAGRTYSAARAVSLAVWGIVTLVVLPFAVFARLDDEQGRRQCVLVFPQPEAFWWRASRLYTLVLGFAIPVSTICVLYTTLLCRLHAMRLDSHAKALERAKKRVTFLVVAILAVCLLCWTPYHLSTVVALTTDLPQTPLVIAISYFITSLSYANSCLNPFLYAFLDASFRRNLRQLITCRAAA
# CHO parental Ca – counter-screen: ATP calcium response change in parental CHO cells; parental CHO-K1, ATP-induced calcium, Fluo-8 fluorescence; inhibition, % at 5.6 µM; 330,000 compounds, 0.63% hits; AID 463079;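 active = inhibition above that plate's mean sample inhibition plus 3 SD, cut at about 26% in these data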
#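 Test system: untransfected parental CHO cell line; also added: ATP stimulus; dosing: 5.6 µM, single dose; signal: calcium-sensitive Fluo-8 fluorescence; measure: percent inhibition of ATP-evoked calcium rise, normalized to controls; benchmarks: low control ATP plus DMSO, high control DMSO only; replication: one well per compound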
# TAAR1 agonist – human TAAR1 agonism; Q96RJ0; CHO RD-HGA16 TAAR1, Fluo-8 calcium fluorescence; vehicle wells 0%, saturating PEA agonist 100%; activation, % at 3 µM; 360,000 compounds, 0.99% hits;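 active = activation above the mean activation of all test compounds in the run plus 3 SD, cut at about 38% in these data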
#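 Signal – calcium-sensitive Fluo-8 signal, excitation 470-495, emission 515-575 nm · System – RD-HGA16 (CHO) cells co-expressing Gα16 and hTAAR1 · Incubation – 17-24 h seeding, 75 min 37 °C dye, 30 min RT · Compound dosing – 3 µM single concentration · Repeats – no replicates (n 1)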
# OX1R antag-2 – OX1R (human) antagonism; O43613; inhibition, % at 6.6 µM; 330,000 compounds, 1.8% hits; OX1R-expressing cells, FRET antagonist read-out; in the data active = inhibition mostly above about 38%, no sharp cut-off; inactive = mostly below about 40%
# A number is an active result; . = inactive; / = no result shown. An excerpt weighted towards active compounds, which were near 4.5% of everything screened.
SMILES,OX1R antag-1,TAAR1 antag,GPR7 antagonist,CHO parental Ca,TAAR1 agonist,OX1R antag-2
O=C(CSc1nc2ccccc2c(=O)n1NC(=O)Cc1ccccc1)NCc1ccccc1Cl,.,.,.,.,.,52.6
COCCNC(=O)C1CC(c2ccc([N+](=O)[O-])cc2)=NO1 (centres undefined),.,.,.,.,.,68.5
COc1ccc(-c2nc(-c3ccccc3)c(-c3cccs3)[nH]2)cc1OC,.,.,.,.,.,.
O=C(NCc1cccnc1)c1cccn2c(=O)c3sccc3nc12,.,.,.,.,.,61.5
C/C(CC(=O)Nc1cccc2c1CCCC2)=N\NC=O,.,.,.,.,.,.
O=C(O)c1ccc(Oc2ccccc2)o1,.,.,.,.,.,.
O=C(/C=C/c1ccc(OCCCF)cc1)Nc1ccnc(-c2cccnc2)n1,.,54.9,.,.,.,.
O=C(COc1ccc(C(=O)c2ccccc2)cc1)Nc1cccnc1,.,.,.,52,.,.
O=C(NCCc1ccccc1)C1CCC(CNS(=O)(=O)c2ccccc2)CC1 (centres undefined),.,.,.,.,.,.
CC1CCN(C(=O)C2CCCN2S(=O)(=O)c2ccc(Cl)cc2)CC1 (centres undefined),.,.,.,.,.,.
O=[N+]([O-])c1ccc2cn[nH]c2c1,.,.,.,.,.,49
CC(=O)n1cc(N(C(=O)CCl)c2ccc([N+](=O)[O-])cc2)c2ccccc21,.,.,21,.,.,.
C=CCNC(=O)c1cccc2c1C(=O)c1ccc(N3CCOCC3)cc1S2(=O)=O,.,.,/,.,.,64
COc1cc(/C=C/C(=O)c2ccc3c(c2)OCCO3)cc(Br)c1OCC(=O)N(C)C,.,.,.,.,.,.
O=C(Cn1nc(C(=O)O)c2ccccc2c1=O)Nc1cccc(S(=O)(=O)N2CCCC2)c1,/,.,/,/,.,/
CC(=O)c1cc2c(cc1NC(=O)CN1CCCCC1C)OCO2 (centres undefined),.,.,.,.,.,.
COc1ccccc1C(=O)Nc1sc2c(c1C#N)CCC2,.,/,.,.,/,.
O=C(Nc1ccc(OC(F)(F)F)cc1)Nc1cccc([N+](=O)[O-])c1,.,53,43,73,.,79
CCOc1cc(S(=O)(=O)NCc2ccncc2)ccc1Cl,.,.,.,38,.,.
Cc1ccc2nc(CSc3nc(C)cc(C)c3C#N)[nH]c2c1,.,.,.,.,.,41.4
O=C(OCCOc1ccccc1Cl)c1ccc(-n2cnnn2)cc1,.,.,17,.,.,.
CCOC(=O)/C(N=Nc1c(C)n(C)n(-c2ccccc2)c1=O)=C(/O)c1ccccc1,.,.,.,.,.,52
COc1ccc(Cn2cc(CN3CC(N4CCN(Cc5ccccc5F)CC4)CS3(=O)=O)nn2)cc1 (centres undefined),/,.,/,/,.,/
COC(=O)C1=C(C)N(C)C(=NCc2ccc(C(F)(F)F)cc2)NC1c1cccc(Cl)c1 (centres undefined),/,.,/,/,.,/
CCSc1nnc(-c2ccccc2N=Cc2c(C)[nH]n(-c3ccccc3)c2=O)c(=O)[nH]1,.,.,.,.,.,.
SMILES,OX1R antag-1,TAAR1 antag,GPR7 antagonist,CHO parental Ca,TAAR1 agonist,OX1R antag-2
Cc1cc(C(=O)COC(=O)c2ccc[nH]c2=O)c(C)n1CCc1ccc(F)cc1,.,.,.,.,.,.
CN(c1ccccc1)S(=O)(=O)c1cccc(NC(=O)CN2C(=O)NC3(CCCC3)C2=O)c1,/,.,/,/,.,/
CN(CCC#N)C(=O)c1ccc(CNS(=O)(=O)c2ccc(F)cc2)cc1,.,.,16,.,.,.
Cc1cc(C)n2nc(C(=O)Nc3ccc4c(c3)CCC4)nc2n1,.,.,.,.,.,.
O=C(CCN1C(=O)CSc2ccccc21)Nc1cccc(C(F)(F)F)c1,.,.,/,.,.,.
Cc1cccc(OCCCC(=O)Nc2ccc(N3CCCCC3)cc2)c1,.,64.0,.,.,72.9,.
COc1ccc(C(=O)/C(=C\c2ccco2)N2C=CC=CC2=C(C#N)C#N)cc1,.,/,47,.,/,66
CC(C)(C)c1ccc(NC(=O)COC(=O)C2(C)CC2(Cl)Cl)cc1 (centres undefined),.,52,.,.,.,.
